Calls of active or inactive are those of the source. The rule behind the calls is not given here. Bridge positions count the residues as written; N and C are the ends. Square brackets hold non-standard residues; d marks the D form. Peptide text beside a SMILES is read from it. * marks the point of attachment. d(aThr) = C[C@@H](O)[C@@H](N)C(=O)O; Dhb = C/C=C(\N)C(=O)O; Propionyl = CCC(=O)*
How the values were obtained:
[1] = biological target: Transient receptor potential cation channel subfamily V member 1 (Mus musculus) (UniProt Q704Y3); experiment: Antagonist activity at TRPV1 channel in C57B1 mouse dorsal root ganglion cells assessed as inhibition of capsaicin-induced calcium flux at 125 uM after 3 hrs by fluorometric analysis in presence of 5.6 ug/ml trafficking inhibitor brefeldin A; type: functional, tissue-based
Sequence of Transient receptor potential cation channel subfamily V member 1 (Mus musculus) (Q704Y3 whole entry): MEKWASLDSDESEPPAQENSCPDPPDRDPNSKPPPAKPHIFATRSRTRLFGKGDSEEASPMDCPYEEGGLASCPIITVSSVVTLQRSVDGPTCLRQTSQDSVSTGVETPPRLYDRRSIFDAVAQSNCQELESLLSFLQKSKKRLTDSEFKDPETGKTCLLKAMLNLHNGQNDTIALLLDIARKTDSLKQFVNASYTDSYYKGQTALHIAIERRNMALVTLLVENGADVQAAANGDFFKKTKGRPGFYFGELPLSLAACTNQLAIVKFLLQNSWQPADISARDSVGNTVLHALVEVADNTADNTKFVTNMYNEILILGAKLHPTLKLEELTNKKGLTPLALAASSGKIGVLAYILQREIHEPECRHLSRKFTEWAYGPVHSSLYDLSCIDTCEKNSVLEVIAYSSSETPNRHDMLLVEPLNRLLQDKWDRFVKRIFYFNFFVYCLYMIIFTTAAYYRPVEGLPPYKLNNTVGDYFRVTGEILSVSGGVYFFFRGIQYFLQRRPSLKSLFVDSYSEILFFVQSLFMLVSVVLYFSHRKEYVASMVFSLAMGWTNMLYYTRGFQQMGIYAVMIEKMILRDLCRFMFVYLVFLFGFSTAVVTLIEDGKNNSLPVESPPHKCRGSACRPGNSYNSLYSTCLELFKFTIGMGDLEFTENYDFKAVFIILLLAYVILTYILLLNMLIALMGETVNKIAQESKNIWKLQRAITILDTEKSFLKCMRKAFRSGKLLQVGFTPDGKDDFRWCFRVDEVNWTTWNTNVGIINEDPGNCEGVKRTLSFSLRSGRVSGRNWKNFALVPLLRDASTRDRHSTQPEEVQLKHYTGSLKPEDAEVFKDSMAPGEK

[2] = biological target: Transient receptor potential cation channel subfamily V member 1 (Mus musculus) (UniProt Q704Y3); experiment: Antagonist activity at TRPV1 channel in C57B1 mouse dorsal root ganglion cells assessed as inhibition of capsaicin-induced calcium flux at 125 uM after 3 hrs by fluorometric analysis in presence of 6.3 ug/ml transcriptional inhibitor actinomycin D; type: functional, tissue-based
[3] = biological target: Transient receptor potential cation channel subfamily V member 1 (Mus musculus) (UniProt Q704Y3); experiment: Antagonist activity at TRPV1 channel in C57B1 mouse dorsal root ganglion cells assessed as inhibition of capsaicin-induced calcium flux at 125 uM after 3 hrs by fluorometric analysis in presence of 10 ug/ml translational inhibitor cycloheximide; type: functional, tissue-based
[4] = biological target: Transient receptor potential cation channel subfamily V member 1 (Mus musculus) (UniProt Q704Y3); experiment: Antagonist activity at TRPV1 channel in C57B1 mouse dorsal root ganglion cells assessed as inhibition of capsaicin-induced calcium flux at 125 uM after 3 hrs by fluorometric analysis; type: functional, tissue-based
[5] = biological target: Transient receptor potential cation channel subfamily V member 1 (Mus musculus) (UniProt Q704Y3); experiment: Antagonist activity at TRPV1 channel in C57B1 mouse dorsal root ganglion cells assessed as inhibition of capsaicin-induced calcium flux at 125 uM after 5 mins by fluorometric analysis in presence of at 25 mM of KCl; type: functional, tissue-based
In short: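 Mouse C57B1 cervical/lumbar DRG neurons, Fura-2 AM calcium imaging at 20–25°C, each neuron analysed separately. […] Final 25 or 100 mM KCl pulses check viability.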

[6] = biological target: T1, Transient receptor potential cation channel subfamily V member 1 (Homo sapiens, UniProt Q8NER1); details: HEK293, 375 uM
T1 sequence (Q8NER1 whole entry): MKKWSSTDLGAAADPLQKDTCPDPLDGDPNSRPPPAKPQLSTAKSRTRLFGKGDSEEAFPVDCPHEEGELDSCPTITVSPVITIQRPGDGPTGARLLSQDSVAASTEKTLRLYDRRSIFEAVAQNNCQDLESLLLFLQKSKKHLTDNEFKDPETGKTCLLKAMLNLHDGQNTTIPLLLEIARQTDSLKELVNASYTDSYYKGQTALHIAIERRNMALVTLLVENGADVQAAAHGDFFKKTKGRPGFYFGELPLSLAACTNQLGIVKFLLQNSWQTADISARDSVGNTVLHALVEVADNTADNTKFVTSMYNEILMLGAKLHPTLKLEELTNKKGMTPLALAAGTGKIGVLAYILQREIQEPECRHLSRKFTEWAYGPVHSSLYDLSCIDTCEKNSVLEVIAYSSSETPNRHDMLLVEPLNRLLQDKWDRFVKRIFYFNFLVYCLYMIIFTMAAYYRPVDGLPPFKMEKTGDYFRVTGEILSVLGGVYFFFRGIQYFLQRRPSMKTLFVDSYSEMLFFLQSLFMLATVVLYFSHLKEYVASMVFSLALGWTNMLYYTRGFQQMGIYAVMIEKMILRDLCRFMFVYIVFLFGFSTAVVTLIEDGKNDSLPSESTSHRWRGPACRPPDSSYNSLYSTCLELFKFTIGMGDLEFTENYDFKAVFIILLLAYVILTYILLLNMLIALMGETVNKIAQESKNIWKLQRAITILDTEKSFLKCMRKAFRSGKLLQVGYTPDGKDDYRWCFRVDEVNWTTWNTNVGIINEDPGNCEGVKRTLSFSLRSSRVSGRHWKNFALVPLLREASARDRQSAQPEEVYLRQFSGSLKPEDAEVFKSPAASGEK

[7] = system: Transient receptor potential cation channel subfamily V member 1 (Homo sapiens), Q8NER1 [F660A]; experiment: Antagonist activity at human TRPV1 F660A mutant expressed in HEK293 cell assessed as inhibition of capsaicin-induced calcium flux at 375 uM for 30 mins before capsaicin challenge measured after 48 hrs by fluorometric analysis; type: functional, cell-based
Sequence of Transient receptor potential cation channel subfamily V member 1 (Homo sapiens), Q8NER1 [F660A] (Q8NER1 whole entry F660A): as the sequence (Q8NER1 whole entry) above, with F660A counted along it
In short: (§1)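 HEK-293 cells on gelatin-coated plates transiently transfected with human TRPV1 mutant plasmid (200 ng/well, lipofection 4 h), then grown 48 h. Fluo-4 loaded at 37°C. […] Fluorescence read 1 min; initial rate (ΔF/sec) and ΔFmax compared with capsaicin-only control.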

[8] = biological target: T1, Transient receptor potential cation channel subfamily V member 1; experiment: Antagonist activity at human TRPV1 expressed in human BEAS-2B cells assessed as inhibition of capsaicin-induced calcium flux at 25 to 1000 uM preincubated for 30 mins before 2.5 uM capsaicin challenge measured after 1 min by fluorometric analysis; type: functional, cell-based
In short: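 Human TRPV1-expressing BEAS-2B cells loaded with Fluo-4 (1 h, ~22°C, dark), then washed into LHC-9 with 1 mM probenecid and Trypan Red containing compound. […] Ca2+ signal tracked 1 min; initial rate and ΔFmax relative to capsaicin-only cells.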

[9] = system: Transient receptor potential cation channel subfamily V member 1 (Homo sapiens), Q8NER1 [E649A]; experiment: Antagonist activity at human TRPV1 E649A mutant expressed in HEK293 cell assessed as inhibition of capsaicin-induced calcium flux at 375 uM for 30 mins before capsaicin challenge measured after 48 hrs by fluorometric analysis; type: functional, cell-based; in short: as §1
Sequence of Transient receptor potential cation channel subfamily V member 1 (Homo sapiens), Q8NER1 [E649A] (Q8NER1 whole entry E649A): as the sequence (Q8NER1 whole entry) above, with E649A counted along it

[10] = system: Transient receptor potential cation channel subfamily V member 1 (Homo sapiens), Q8NER1 [E600V]; experiment: Antagonist activity at human TRPV1 E600V mutant expressed in HEK293 cell assessed as inhibition of capsaicin-induced calcium flux at 375 uM for 30 mins before capsaicin challenge measured after 48 hrs by fluorometric analysis; type: functional, cell-based; in short: as §1
Sequence of Transient receptor potential cation channel subfamily V member 1 (Homo sapiens), Q8NER1 [E600V] (Q8NER1 whole entry E600V): as the sequence (Q8NER1 whole entry) above, with E600V counted along it

[11] = system: Transient receptor potential cation channel subfamily V member 1 (Homo sapiens), Q8NER1 [N604A]; experiment: Antagonist activity at human TRPV1 N604A mutant expressed in HEK293 cell assessed as inhibition of capsaicin-induced calcium flux at 375 uM for 30 mins before capsaicin challenge measured after 48 hrs by fluorometric analysis; type: functional, cell-based; in short: as §1
Sequence of Transient receptor potential cation channel subfamily V member 1 (Homo sapiens), Q8NER1 [N604A] (Q8NER1 whole entry N604A): as the sequence (Q8NER1 whole entry) above, with N604A counted along it

[12] = biological target: T1, Transient receptor potential cation channel subfamily V member 1; details: HEK293, 375 uM; remark: listed apart in the source
[13] = biological target: T1, Transient receptor potential cation channel subfamily V member 1; details: HEK293, 375 uM; remark: listed apart in the source
[14] = biological target: T1, Transient receptor potential cation channel subfamily V member 1; experiment: Antagonist activity at human TRPV1 expressed in human BEAS-2B cells assessed as inhibition of capsaicin-induced calcium flux at 25 to 1000 uM co-treated with 2.5 uM capsaicin measured after 30 mins by fluorometric analysis; type: functional, cell-based
In short: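 BEAS-2B cells stably overexpressing human TRPV1, grown to confluence in LHC-9. Loaded 1 h at ~22°C in the dark with Fluo-4 reagent, then washed into LHC-9 with 1 mM probenecid and Trypan Red. […] Fluorescence followed 1 min; rate and ΔFmax versus capsaicin-only control.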

[15] = system: Transient receptor potential cation channel subfamily V member 1 (Homo sapiens), Q8NER1 [C578A]; experiment: Antagonist activity at human TRPV1 C578A mutant expressed in HEK293 cell assessed as inhibition of capsaicin-induced calcium flux at 375 uM for 30 mins before capsaicin challenge measured after 48 hrs by fluorometric analysis; type: functional, cell-based; in short: as §1
Sequence of Transient receptor potential cation channel subfamily V member 1 (Homo sapiens), Q8NER1 [C578A] (Q8NER1 whole entry C578A): as the sequence (Q8NER1 whole entry) above, with C578A counted along it

[16] = system: Transient receptor potential cation channel subfamily V member 1 (Homo sapiens), Q8NER1 [C621A]; experiment: Antagonist activity at human TRPV1 C621A mutant expressed in HEK293 cell assessed as inhibition of capsaicin-induced calcium flux at 375 uM for 30 mins before capsaicin challenge measured after 48 hrs by fluorometric analysis; type: functional, cell-based; in short: as §1
Sequence of Transient receptor potential cation channel subfamily V member 1 (Homo sapiens), Q8NER1 [C621A] (Q8NER1 whole entry C621A): as the sequence (Q8NER1 whole entry) above, with C621A counted along it

## C/C=C(\NC(=O)[C@H](C)NC(=O)[C@@H](NC(=O)[C@H](NC(=O)[C@H](Cc1ccccc1)NC(=O)[C@@H](CC(C)C)NC(=O)[C@@H](Cc1ccccc1)NC(C)=O)[C@@H](C)O)C(C)C)C(=O)O (Ac-[dF][dL]F[d(aThr)]VA[Dhb]-OH)
[1]
  inhibition: inactive
[2]
  inhibition: inactive
[3]
  inhibition: inactive
[4]
  inhibition: inactive
[5]
  inhibition: Active

## C/C=C(\NC(=O)[C@H](C)NC(=O)[C@@H](NC(=O)[C@H](NC(=O)[C@H](Cc1ccccc1)NC(=O)[C@@H](CC(C)C)NC(=O)[C@@H](Cc1ccccc1)NC(=O)CC)[C@@H](C)O)C(C)C)C(=O)O (Propionyl-[dF][dL]F[d(aThr)]VA[Dhb]-OH)
[6]
  inhibition: inactive
[7]
  inhibition: inactive
[8]
  inhibition: Active
[9]
  inhibition: Active
[10]
  inhibition: Active
[11]
  inhibition: Active
[12]
  inhibition: Active
[13]
  inhibition: Active
[14]
  inhibition: Active
[15]
  inhibition: inactive
[16]
  inhibition: inactive

## C/C=C1\NC(=O)[C@H](C)NC(=O)[C@H](C(C)C)NC(=O)[C@H](NC(=O)[C@H](Cc2ccccc2)NC(=O)[C@@H](CC(C)C)NC(=O)[C@@H](Cc2ccccc2)NC(=O)CC)[C@@H](C)OC1=O (Propionyl-[dF][dL]F[d(aThr)]VA[Dhb]; ester 4-C)
[7]
  inhibition: inactive
[8]
  inhibition: Active
[9]
  inhibition: Active
[10]
  inhibition: Active
[11]
  inhibition: Active
[14]
  inhibition: Active
[15]
  inhibition: inactive
[16]
  inhibition: inactive

Source: ChEMBL document CHEMBL1781987, “Nobilamides A-H, long-acting transient receptor potential vanilloid-1 (TRPV1) antagonists from mollusk-associated bacteria” (J Med Chem, 2011)
